Compound activity: PubChem BioAssay, several laboratories
PAFAH1B3 FP inh – PAFAH1B3 (human) inhibition; 340,000 tested, 0.28% active; recombinant PAFAH1B3, FP-rhodamine probe, fluorescence polarization; AID 492972; inhibition, % at 3.39 µM; Q15102;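 active = inhibition above the screen-wide average of all tested compounds plus 3 SD, cut at about 25% in these data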;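 also: 0% = enzyme with DMSO only and 100% = wells lacking PAFAH1B3 protein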
UCH37 inh – inhibitors of human deubiquitinating enzyme UCH37; purified proteasome/UCH37, Ub-AMC cleavage fluorescence; inhibition, % (concentration not given with the values); 330,000 tested, 0.33% active;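 active = mean inhibition over replicate wells above about 20%, limit read from the data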;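 also: 0% = compound-free wells with enzyme and 100% = wells lacking proteasome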
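Assay system: Proteasome-bound UCH37. Buffer or medium: pH 7.4 Tris-HCl (50 mM) with ovalbumin, ATP-MgCl2, DTT. Incubation: 30 min preincubation with enzyme, 25 min cleavage at room temperature. Measured by: fluorescence, ex 355 nm, em 460 nm. Read-out basis: percent inhibition. Control set: wells without proteasome as full block, compound-free enzyme plus substrate as uninhibited.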
NR3A LBD binder – modulators (binders) of human NR3A ligand-binding domain; Tm shift relative to glycine control, % at 25 µM; NR3A LBD differential scanning fluorimetry, Tm shift; 0% = protein alone, 100% = glycine-bound protein; 340,000 tested, 2.5% active;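 active = melting temperature shift of at least 10% of the positive control shift, at one fixed dose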
PAFAH2 inh – inhibitors of human PAFAH2; inhibition, % at 3.39 µM; 340,000 tested, 0.99% active; Q99487; recombinant PAFAH2, FP-rhodamine activity probe, fluorescence polarization; AID 492956;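 active = inhibition above the mean over all tested compounds plus 3 SD, cut at about 30% in these data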;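 also: inhibitors block probe labeling of enzyme so polarization drops; 0% = enzyme with DMSO and 100% = wells lacking PAFAH2 protein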
pPAFAH inh – inhibitors of human plasma PAF acetylhydrolase (pPAFAH) | Q13093 | recombinant pPAFAH, FP-rhodamine probe fluorescence polarization | inhibition, % at 3.39 µM | 330,000 tested, 1.5% active | AID 463082;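 active = inhibition above the mean inhibition across the screen plus 3 SD, cut at about 25% in these data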;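 also: inhibitors block binding of the rhodamine activity-based probe so polarization drops; 0% = enzyme with DMSO and 100% = wells lacking pPAFAH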
Target sequence (Q13093 whole entry, looked up): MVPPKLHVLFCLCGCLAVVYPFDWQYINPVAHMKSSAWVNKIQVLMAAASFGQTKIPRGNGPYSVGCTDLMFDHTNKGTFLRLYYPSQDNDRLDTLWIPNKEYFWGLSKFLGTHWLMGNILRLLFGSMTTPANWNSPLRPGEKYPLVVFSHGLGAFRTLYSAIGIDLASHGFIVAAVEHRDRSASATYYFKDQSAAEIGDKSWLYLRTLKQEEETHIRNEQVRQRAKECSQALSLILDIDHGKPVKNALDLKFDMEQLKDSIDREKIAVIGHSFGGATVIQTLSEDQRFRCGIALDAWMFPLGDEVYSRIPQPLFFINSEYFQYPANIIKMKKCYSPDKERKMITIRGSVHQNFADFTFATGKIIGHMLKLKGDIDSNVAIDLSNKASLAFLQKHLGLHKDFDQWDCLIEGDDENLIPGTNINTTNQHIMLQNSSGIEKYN
PAFAH1B2 FP inh – inhibitors of human PAFAH1B2; P68402; recombinant PAFAH1B2, FP-rhodamine activity probe, fluorescence polarization; inhibition, % at 3.39 µM; 340,000 tested, 1.2% active; AID 492953;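 active = inhibition above the mean of all tested compounds plus 3 SD, cut at about 24% in these data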;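 also: 0% = enzyme with DMSO and 100% = wells lacking PAFAH1B2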
Target sequence (P68402 whole entry, looked up): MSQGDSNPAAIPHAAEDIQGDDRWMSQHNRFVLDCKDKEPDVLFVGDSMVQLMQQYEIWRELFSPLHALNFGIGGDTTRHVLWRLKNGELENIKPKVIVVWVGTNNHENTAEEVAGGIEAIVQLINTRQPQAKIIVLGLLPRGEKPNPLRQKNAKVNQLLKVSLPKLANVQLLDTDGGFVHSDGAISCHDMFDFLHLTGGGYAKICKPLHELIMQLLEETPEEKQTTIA
* = called active by the depositor. A selection: hits, their analogues and other compounds. The true share with any hit is near 4.8%.

Results for COCC(=O)NN=Cc1c(C)[nH]n(-c2ccccc2)c1=O ?
UCH37 inh: 4.1

Results for CC(=O)Nc1ccc(NC(=O)CSc2nnc(NC(=O)c3cccc(F)c3)s2)cc1 ?
PAFAH1B3 FP inh: 3.3; UCH37 inh: 4.3; NR3A LBD binder: 30.5*; PAFAH2 inh: 1.7; pPAFAH inh: 7.7; PAFAH1B2 FP inh: 0.2

How did COc1ccc(CCN2C(=O)CSC2c2ccc(F)cc2)cc1 (centres undefined) do in these assays?
PAFAH1B3 FP inh: 1.2; UCH37 inh: 0.6; NR3A LBD binder: 0.9; PAFAH2 inh: -6.4; pPAFAH inh: -2.3; PAFAH1B2 FP inh: 25.9*

What do the screens show for `CCOc1ccc(/C=N/n2c(COc3ccccc3)n[nH]c2=S)cc1OC`?
PAFAH1B3 FP inh: -2.2; NR3A LBD binder: 14.9*; PAFAH2 inh: 2.4; pPAFAH inh: 9.8; PAFAH1B2 FP inh: 4.0

What do the screens show for `CC1CCN(S(=O)(=O)c2ccc3c4c2CC(=O)N4CC(C)S3)CC1` (centres undefined)?
PAFAH1B3 FP inh: -4.7; NR3A LBD binder: 2.6; PAFAH2 inh: 61.9*; pPAFAH inh: 26.7*; PAFAH1B2 FP inh: 16.2

Results for O=C(Nc1nnc(-c2ccc(F)cc2)s1)c1ccco1 ?
PAFAH1B3 FP inh: -2.1; UCH37 inh: -2.3; NR3A LBD binder: 0.6; PAFAH2 inh: 1.0; pPAFAH inh: 6.4; PAFAH1B2 FP inh: 4.6

What do the screens show for `COc1ccc(S(=O)(=O)N[C@@H](C)C(=O)OCC(=O)Nc2cc3oc4ccccc4c3cc2OC)cc1`?
PAFAH1B3 FP inh: -11.1; UCH37 inh: -3.5; NR3A LBD binder: 24.5*; PAFAH2 inh: -20.6; pPAFAH inh: 14.1; PAFAH1B2 FP inh: -2.0

What do the screens show for `CN1CCN(S(=O)(=O)c2ccc(NC(=O)c3ccc(Br)s3)cc2)CC1`?
PAFAH1B3 FP inh: 2.6; UCH37 inh: 1.3; NR3A LBD binder: 28.9*; PAFAH2 inh: -7.4; pPAFAH inh: -3.5; PAFAH1B2 FP inh: -4.3

What do the screens show for `CN(C)/C(CN1CCN(C=O)CC1)=C1\N=C(c2ccccc2)OC1=O`?
PAFAH1B3 FP inh: 5.2; UCH37 inh: 20.0*; NR3A LBD binder: 2.1; PAFAH2 inh: 3.4; pPAFAH inh: -0.3; PAFAH1B2 FP inh: 1.8

Results for CC1CC1C(=O)OCC(=O)NC(=O)c1ccc(C(C)(C)C)cc1 (centres undefined) ?
PAFAH1B3 FP inh: 8.8; UCH37 inh: 0.2; NR3A LBD binder: 0.5; PAFAH2 inh: 2.8; pPAFAH inh: 1.9; PAFAH1B2 FP inh: 2.8

What do the screens show for `c1ccc(-c2nnc(OCc3cccnc3)c3ccccc23)cc1`?
PAFAH1B3 FP inh: 6.5; UCH37 inh: 0.8; NR3A LBD binder: -1.3; PAFAH2 inh: 3.7; pPAFAH inh: 11.1; PAFAH1B2 FP inh: 6.2

Results for Cc1ccc(CNS(=O)(=O)c2ccc(Br)s2)cc1 ?
PAFAH1B3 FP inh: 2.9; UCH37 inh: 0.0; NR3A LBD binder: -1.8; PAFAH2 inh: 3.4; pPAFAH inh: 12.0; PAFAH1B2 FP inh: 25.1*

How did CSc1cccc(NC(=O)/C=C/c2ccccc2)c1 do in these assays?
PAFAH1B3 FP inh: 2.9; UCH37 inh: 3.2; NR3A LBD binder: 17.3*; PAFAH2 inh: -9.1; pPAFAH inh: -11.4; PAFAH1B2 FP inh: 0.7

How did N#CC1(NC(=O)COC(=O)C2=COCCO2)CCCCC1 do in these assays?
PAFAH1B3 FP inh: 32.5*; NR3A LBD binder: -0.2; PAFAH2 inh: 92.2*; pPAFAH inh: 2.8; PAFAH1B2 FP inh: 18.6

How did COc1ccc(Cl)cc1C(=O)NNC(=S)NC(=O)c1cc(-c2ccccc2)nc2ccccc12 do in these assays?
PAFAH1B3 FP inh: -8.9; UCH37 inh: 6.8; NR3A LBD binder: 5.9; PAFAH2 inh: -2.5; pPAFAH inh: 11.4; PAFAH1B2 FP inh: 0.7

What do the screens show for `CCCCCCn1cnc2c(c1=O)c1nc3ccccc3nc1n2N=Cc1ccco1`?
UCH37 inh: -8.6

Results for Cc1ccc(S(=O)(=O)N=C2C=C(C3C(=O)CC(C)(C)CC3=O)C(=O)c3ccccc32)cc1 ?
UCH37 inh: 8.9

How did COCCNC(=O)C(=O)NCC1OCCN1S(=O)(=O)c1ccc(C)cc1 (centres undefined) do in these assays?
PAFAH1B3 FP inh: 0.6; UCH37 inh: 2.1; NR3A LBD binder: 14.1*; PAFAH2 inh: 2.5; pPAFAH inh: 0.7; PAFAH1B2 FP inh: 3.3

What do the screens show for `O=C(Cc1cc(=O)[nH][nH]1)N/N=C/c1ccccc1Cl`?
NR3A LBD binder: -5.0; pPAFAH inh: 5.3

How did CCCn1c(N=Cc2cc(OC)ccc2O)nc2ccccc21 do in these assays?
UCH37 inh: -0.7

How did COc1ccc(CC(=O)OCC(=O)Nc2ccc3c(c2)OCCO3)cc1OC do in these assays?
PAFAH1B3 FP inh: 5.6; UCH37 inh: 2.9; NR3A LBD binder: 4.4; PAFAH2 inh: 1.9; pPAFAH inh: 4.3; PAFAH1B2 FP inh: -2.3

How did Cc1nc(-c2coc3cc(C)c(N=O)c(O)c3c2=NN)cs1 do in these assays?
UCH37 inh: 7.2

Results for Cc1snc(S(=O)(=O)/C(C#N)=N/Nc2cccc(C(F)(F)F)c2)c1C#N ?
PAFAH1B3 FP inh: 13.0; NR3A LBD binder: 24.4*; PAFAH2 inh: 3.4; pPAFAH inh: 14.2; PAFAH1B2 FP inh: -1.7

How did CN1CCN(C(=O)CSc2ccc(Cl)cc2)CC1 do in these assays?
PAFAH1B3 FP inh: 1.2; UCH37 inh: 1.9; NR3A LBD binder: -0.6; PAFAH2 inh: -3.4; pPAFAH inh: 1.4; PAFAH1B2 FP inh: 12.3

What do the screens show for `COc1ccc(NC(=O)/C=C/c2cc(Br)ccc2OC)cc1`?
PAFAH1B3 FP inh: 6.3; UCH37 inh: 1.2; NR3A LBD binder: 14.9*; PAFAH2 inh: -18.1; pPAFAH inh: -0.3; PAFAH1B2 FP inh: -0.2

How did O=C(O)CC1c2ccccc2CCN1S(=O)(=O)c1ccc(F)cc1 (centres undefined) do in these assays?
PAFAH1B3 FP inh: 1.3; UCH37 inh: 6.8; NR3A LBD binder: 2.0; PAFAH2 inh: -6.2; pPAFAH inh: 3.5; PAFAH1B2 FP inh: 31.2*

What do the screens show for `O=[N+]([O-])c1ccc(-c2ccc(/C=N/Nc3nc(NCc4ccccc4)nc(N4CCOCC4)n3)o2)cc1`?
PAFAH1B3 FP inh: 5.5; NR3A LBD binder: 10.8*; PAFAH2 inh: -3.9; pPAFAH inh: 4.7; PAFAH1B2 FP inh: -2.9

Results for O=C(NCC1CCCO1)c1nc2c(nnn2Cc2ccccc2Cl)c(=O)[nH]1 (centres undefined) ?
PAFAH1B3 FP inh: 8.4; UCH37 inh: 5.3; NR3A LBD binder: 1.1; PAFAH2 inh: 16.5; pPAFAH inh: 1.8; PAFAH1B2 FP inh: 7.6

What do the screens show for `C=CCn1nnnc1SCC(=O)Nc1cccc(C(F)(F)F)c1`?
PAFAH1B3 FP inh: 8.0; UCH37 inh: 2.0; NR3A LBD binder: 15.8*; PAFAH2 inh: 1.6; pPAFAH inh: -0.1; PAFAH1B2 FP inh: -8.9
